Screening data (PubChem)
CSC inhib – blocks cancer stem cells; inhibition, % at 7.5 µM; actives 1.1% (n = 300,000); AID 2717; cancer stem cell-like cells viability, luminescence; in the data active means inhibition above about 75%; tested in HMLE shEcad cells
XBP1 UPR activ – activators of adaptive arm of unfolded protein response (XBP1) | activation, % at 20 µM | actives 0.33% (n = 330,000) | CHO-XBP1 luciferase reporter, IRE1-XBP1 UPR activation, luminescence; percent of tunicamycin response, DMSO as zero;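 active means versus positive control, 20 µM dose yields 30% or more activation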;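 further: 100% = tunicamycin at 10 µg/mL and 0% = DMSO only wells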
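Material: IRE1-XBP1 luciferase reporter CHO line / Quantity: one thousand reporter cells per well / Buffer or medium: F12 with 10% serum / Compound: 20 µM single concentration, DMSO 1% / Times: 6 h treatment, 37 °C / Detection: Steady-Glo luciferase glow luminescence, 10 min after reagent addition / Benchmarks: tunicamycin high, DMSO low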
SKKanGAS inh – inhibitors of SKKanGAS S. pyogenes growth in kanamycin (SK-promoter or general growth effect); BacTiter-Glo, 6 h; inhibition, % at 7.5 µM; actives 1.3% (n = 300,000); AID 1662;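 active means mean replicate score, as percent of positive control median, at least 50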;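 further: strain carries kanamycin resistance gene driven by streptokinase promoter and grows in 40 µg/ml kanamycin; loss of luminescence reflects streptokinase promoter inhibition or plain growth inhibition; 0% = median of DMSO wells and 100% = positive control at its reference dose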
Mdm2-MdmX inh – human Mdm2/MdmX binding inhibition; SaOS-2 split-luciferase Mdm2/MdmX complementation, luminescence; actives 3% (n = 330,000); O15151+Q00987; inhibition, % at 8 µM;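 active means inhibition of at least 50% at 8 µM in the primary screen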
Target sequence (O15151 whole entry, looked up): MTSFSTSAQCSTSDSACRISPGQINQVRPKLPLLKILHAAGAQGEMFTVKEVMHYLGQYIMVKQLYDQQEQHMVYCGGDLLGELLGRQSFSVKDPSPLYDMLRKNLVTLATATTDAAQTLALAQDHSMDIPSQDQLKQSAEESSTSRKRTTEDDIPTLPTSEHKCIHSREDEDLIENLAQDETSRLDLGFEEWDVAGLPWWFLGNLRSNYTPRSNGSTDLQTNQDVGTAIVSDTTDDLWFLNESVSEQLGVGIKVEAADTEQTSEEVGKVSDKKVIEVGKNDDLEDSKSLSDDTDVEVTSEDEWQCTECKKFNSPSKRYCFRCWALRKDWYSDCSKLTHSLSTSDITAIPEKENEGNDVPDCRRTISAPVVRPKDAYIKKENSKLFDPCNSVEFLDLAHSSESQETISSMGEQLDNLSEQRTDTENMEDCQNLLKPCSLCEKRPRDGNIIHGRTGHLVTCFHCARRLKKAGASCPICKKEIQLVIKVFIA
Target sequence (Q00987 whole entry, looked up): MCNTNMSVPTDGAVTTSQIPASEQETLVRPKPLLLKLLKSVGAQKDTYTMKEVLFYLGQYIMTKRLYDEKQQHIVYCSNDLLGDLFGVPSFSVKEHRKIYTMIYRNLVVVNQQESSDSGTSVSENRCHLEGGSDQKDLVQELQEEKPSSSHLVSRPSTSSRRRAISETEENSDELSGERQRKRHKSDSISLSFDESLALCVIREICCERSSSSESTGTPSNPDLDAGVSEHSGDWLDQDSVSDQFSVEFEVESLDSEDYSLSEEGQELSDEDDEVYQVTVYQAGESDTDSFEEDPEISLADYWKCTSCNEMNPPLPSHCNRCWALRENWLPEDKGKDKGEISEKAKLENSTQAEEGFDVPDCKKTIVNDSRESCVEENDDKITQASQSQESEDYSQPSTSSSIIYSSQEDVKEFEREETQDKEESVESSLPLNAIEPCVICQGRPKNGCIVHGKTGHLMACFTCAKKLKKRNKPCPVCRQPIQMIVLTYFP
CHOP UPR activ – activators of apoptotic arm of unfolded protein response (CHOP) | CHO-CHOP luciferase reporter, UPR activation, luminescence; percent of tunicamycin response over DMSO baseline | activation, % at 10 µM | actives 0.34% (n = 330,000);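 active means at 10 µM dose, activation of 40% or more, normalized to positive control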;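 further: 100% = tunicamycin at 10 µg/mL and 0% = DMSO alone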
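Test system: CHO-CHOP cells, stable luciferase reporter of PERK-eIF2a-CHOP signalling | Quantity: 500 CHO-CHOP cells per well | Buffer or medium: F12 plus 10% serum | Compound dosing: 10 µM single point, 0.5% DMSO | Schedule: 6 h compound treatment, 37 °C | Signal: Luciferase luminescence | Control set: Tunicamycin high control, DMSO low control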
Beta cell apopt – blocks beta cell apoptosis; INS-1E cytokine-induced death, ATP luminescence, 48 h; percent of positive-control rescue, neutral wells zero; protection from apoptosis, % (concentration not given with the values); actives 0.8% (n = 300,000); AID 435005;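 active means Every replicate reaches about 75%, or at least half do and their mean reaches it too, limit read from the data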;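 further: 0% = cytokine-treated negative control wells and 100% = positive control rescue; higher means more ATP so stronger rescue from cytokine killing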
Active calls of the source: *; nt = no result given. Hits are enriched below; roughly 4.8% of the tested compounds scored in any of these assays.

SMILES	CSC inhib	XBP1 UPR activ	SKKanGAS inh	Mdm2-MdmX inh	CHOP UPR activ	Beta cell apopt
CCN(C(=O)COC(=O)CC1CCCCC1)c1c(N)n(Cc2ccccc2)c(=O)[nH]c1=O	-10	-1	nt	8	0	4
CCCCN(CC)S(=O)(=O)c1ccc(C(=O)Nc2nnc(CSC)o2)cc1	4	-1	25	21	2	-2
COc1cccc(NC(=O)COC(=O)C2CCCCC2)c1	-19	2	nt	-10	6	-3
O=C1CCCc2c1cc(C(=O)O)c(=O)n2-c1ccccc1	0	0	-4	8	-2	-3
CC(=O)c1c(C)oc2ccc(N(C(C)=O)S(=O)(=O)c3cccc4cccnc34)cc12	4	5	0	34	-1	104*
CCCOc1cccc(-c2cc(C(=O)N/N=C/c3ccccn3)c3ccccc3n2)c1	33	-2	92*	33	296*	24
Brc1ccc(-c2ccc(/C=N/Nc3nc4ccccc4[nH]3)o2)cc1	51	4	89*	3	7	23
O=C(N/N=C/c1cccc([N+](=O)[O-])c1)c1cc(-c2ccc3c4c(cccc24)CC3)n[nH]1	24	-2	11	4	-1	5
CCCCCNCC(=O)Nc1cccc(C(=O)Nc2cccc(C(F)(F)F)c2)c1	93*	1	5	39	2	32
O=C(OCC(=O)N1CCc2ccccc2C1)c1ccc(O)cc1	-12	2	nt	-34	3	-1
COc1ccc(NS(=O)(=O)c2cccc(NC(=O)c3ccc(Cl)nc3)c2)cc1	24	-1	9	40	3	107*
O=C(O)c1ccc(N/N=C/c2ccc(-c3cc(Cl)ccc3Cl)o2)cc1	15	-2	76*	-23	-3	-8
Cc1occc1C(=O)N/N=C/c1cccc2ccccc12	1	9	-2	-96	7	0
O=C(Cc1csc(NC(=O)Nc2ccc(Cl)cc2)n1)NCc1cccnc1	nt	1	48	-16	14	5
COc1cc(/C=N/N(c2ccccc2)c2ccccc2)ccc1O	99*	0	25	6	6	2
CCN(Cc1ccccc1)C(=O)C(=O)c1cn(CC(=O)N2CCCC2)c2ccccc12	-8	-1	9	21	0	0
CC1CCCCN1S(=O)(=O)c1ccc(C(=O)Nc2nnc(-c3ccccc3Cl)o2)cc1 (stereo not given)	42	1	97*	41	13	nt
CC(C)(C)c1ccc(NC(=O)N2CCCN(c3c(Cl)cncc3Cl)CC2)cc1	77*	-2	16	37	-2	3
O=c1cc(O)c2c(=O)n(-c3ccccc3)c3c(c2o1)CCCCCC3	-10	-1	56*	8	-1	-1
CC(C)(C)c1ccc(C(=O)NNc2ncccc2-n2cccc2)cc1	1	0	-1	-13	-1	10
COc1ccc(C2=C3C(=O)OCC3Cc3ncn(Cc4ccccc4)c32)cc1 (stereo not given)	-20	-2	nt	6	3	-4
CCSC(=S)c1c(C)[nH]n(-c2ccccc2)c1=O	27	-1	57*	16	2	1
Cn1cccc1CC(=O)NNC(=O)Nc1ccccc1F	-6	-3	nt	-1	0	-2
COc1ccc(-c2nn(-c3ccccc3)cc2/C=C2/SC(=S)N(CCC(=O)O)C2=O)cc1	28	0	83*	25	4	-4
O=C(CC1S/C(=N/N=C/c2cccs2)NC1=O)Nc1ccc(Cl)cc1 (stereo not given)	12	9	10	34	0	-5
Cn1nc(-c2ccc(Cl)cc2)c2cc(C(=O)NCCCN3CCCC3)sc21	82*	-2	-1	50	3	17
